Experiment [1] concerns the target T1, D(2) dopamine receptor (Rattus norvegicus, UniProt P61169). The experiment in a line: Binding activity against dopamine receptor D2 in rat brain, using [3H]spiperone as the radioligand. The experiment is classed as tissue-based. In a few lines:
(§1)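 Rat striatal membranes; [3H]spiperone 0.95–1.4 nM final, with 40 nM ketanserin in all tubes to mask 5HT-2 sites. Buffer 50 mM Tris-HCl pH 7.4 with 120 mM NaCl, 5 mM KCl, 2 mM CaCl2, 1 mM MgCl2; 37 °C.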

Experiment [2] concerns the target Muscarinic acetylcholine receptor. The experiment in a line: Binding activity against muscarinic acetylcholine receptor in rat brain using [3H]QNB as the radioligand. The experiment is classed as tissue-based.
Experiment [3] deals with T2, D(1A) dopamine receptor (Rattus norvegicus, UniProt P18901). Nature of the experiment: Binding activity against Dopamine receptor D1 in rat brain, using [3H]SCH-23390 as the radioligand. It is filed as tissue-based.
The target in experiment [4] is T1, D(2) dopamine receptor. The experiment in a line: Binding activity against dopamine D2 receptor in rat brain, using [3H]spiperone as the radioligand.
For experiment [5], the target named is T2, D(1A) dopamine receptor. The experiment in a line: Binding activity against dopamine D1 receptor in rat brain, using [3H]SCH-23390 as the radioligand. It is filed as tissue-based. In a few lines:
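Rat striatum homogenized in 50 mM Tris-HCl pH 7.4 with 5 mM MgSO4, washed and resuspended in 200 vol. Incubated with [3H]SCH 23390 0.45–0.76 nM final, 37 °C, 30 min; nonspecific binding with 1 μM SCH 23390.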

For experiment [6], the target named is T1, D(2) dopamine receptor. The experiment in a line: Binding activity against Dopamine receptor D2 in rat brain, using [3H]spiperone as the radioligand. The experiment is classed as tissue-based. In a few lines: as §1
Experiment [7] deals with Muscarinic acetylcholine receptor. The experiment in a line: Binding activity against muscarinic receptor in rat brain using [3H]QNB as the radioligand. It is filed as tissue-based.

One may read the pIC50 as the IC50 on a negative log10 scale, so that one unit is a factor of ten. Higher therefore signals a small IC50. By IC50 is commonly meant the concentration needed to halve the response being measured. The low end stands for higher potency, the high end for lower potency.

pIC50: −log10 of the molar value.

T2 sequence (P18901 whole entry): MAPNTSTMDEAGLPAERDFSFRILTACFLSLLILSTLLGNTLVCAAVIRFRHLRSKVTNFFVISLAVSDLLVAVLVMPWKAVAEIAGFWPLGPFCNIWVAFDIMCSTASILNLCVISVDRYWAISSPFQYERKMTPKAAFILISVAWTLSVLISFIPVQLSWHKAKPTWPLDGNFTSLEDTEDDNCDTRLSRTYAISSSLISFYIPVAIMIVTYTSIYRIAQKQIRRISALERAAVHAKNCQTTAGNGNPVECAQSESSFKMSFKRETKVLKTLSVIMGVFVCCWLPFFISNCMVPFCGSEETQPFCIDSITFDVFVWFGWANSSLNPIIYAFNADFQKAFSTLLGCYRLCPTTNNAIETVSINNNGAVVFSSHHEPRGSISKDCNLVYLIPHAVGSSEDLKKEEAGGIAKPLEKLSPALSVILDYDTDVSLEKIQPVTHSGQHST
T1 sequence (P61169 whole entry): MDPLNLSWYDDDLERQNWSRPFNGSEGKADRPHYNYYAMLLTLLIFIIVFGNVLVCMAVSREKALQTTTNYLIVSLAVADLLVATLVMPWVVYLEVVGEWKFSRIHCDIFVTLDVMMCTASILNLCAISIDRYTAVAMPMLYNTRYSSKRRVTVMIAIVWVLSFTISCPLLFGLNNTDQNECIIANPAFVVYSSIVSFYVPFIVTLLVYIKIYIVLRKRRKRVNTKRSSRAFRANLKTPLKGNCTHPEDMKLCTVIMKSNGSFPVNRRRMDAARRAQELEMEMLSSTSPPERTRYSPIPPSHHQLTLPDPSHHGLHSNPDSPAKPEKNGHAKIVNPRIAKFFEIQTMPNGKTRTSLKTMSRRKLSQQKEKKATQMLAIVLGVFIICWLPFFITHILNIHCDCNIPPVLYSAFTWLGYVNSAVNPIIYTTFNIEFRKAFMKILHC

Take `CC1c2ccccc2C=C(N2CCN(C)CC2)c2ccccc21` (stereo unspecified): the pIC50 on D(2) dopamine receptor [1] is 5.58; at D(1A) dopamine receptor [3], 7.13. The molecule also showed an IC50 in experiment [2] of 1020 nM.
Turning to `CN1CCN(C2=Nc3ccccc3Nc3ccccc32)CC1`, the pIC50 on D(2) dopamine receptor [4] is less than 5.00; at D(1A) dopamine receptor [5], 6.05.
As to `C/C=C1/c2ccccc2C=C(N2CCN(C)CC2)c2ccccc21`, the pIC50 was 5.16 on D(2) dopamine receptor [1] and 6.52 on D(1A) dopamine receptor [3]. The molecule also gave an IC50 in experiment [2] of 2600 nM.
`CN1CCN(C2=Nc3ccccc3Nc3ccc(Cl)cc32)CC1` [ISOCLOZAPINE]: the pIC50 at D(2) dopamine receptor [6] was 6.66; at D(1A) dopamine receptor [5], 7.20. This molecule also registered an IC50 in experiment [7] of 55 nM.
